How the values were obtained:
Assay type in all cases: toxicity, cell-based
U2OS = experiment: Incucyte cell viability with U2OS; conditions: human, 10 µM, compound concentration 10 uM; also: filed as whole numbers so only -1 and 0 and 1 occur
Fibroblast = experiment: Multiplex assay against human fibroblast
Method in brief: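 Values for tubulin, mitochondrial-mass and membrane-permeability phenotypes are per cents of cells with healthy nuclei. These cells were identified by CellPathfinder machine-learning gating of live cells that had been stained at seeding with Hoechst33342, BioTracker Green Microtubule Cytoskeleton Dye, MitoTracker Red and Annexin V Alexa Fluor 680 and imaged on a CQ1 microscope at 37°C and 5% CO2 after compound addition. The gating first set Hoechst high-intensity objects apart from normal cells, then split normal cells into healthy, pyknosed or fragmented nuclei, and pyknosed cells into mitotic or apoptotic.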

HEK-293T = experiment: Incucyte cell viability with HEK293T; conditions: human, 10 µM, compound concentration 10 uM; also: filed as whole numbers so only -1 and 0 and 1 occur
[1] = 0 h, replicate number 1, timepoint 0 hours
[2] = 6 h, replicate number 1, timepoint 6 hours
[3] = 12 h, replicate number 1, timepoint 12 hours
[4] = 18 h, replicate number 1, timepoint 18 hours
[5] = 24 h, replicate number 1, timepoint 24 hours
[6] = 12 h, 1 µM, compound concentration 1 uM, replicate 1
[7] = 12 h, 1 µM, compound concentration 1 uM, replicate 2
[8] = 12 h, 10 µM, compound concentration 10 uM, replicate 1
[9] = 12 h, 10 µM, compound concentration 10 uM, replicate 2
[10] = 24 h, 1 µM, compound concentration 1 uM, replicate 1
[11] = 24 h, 1 µM, compound concentration 1 uM, replicate 2
[12] = 24 h, 10 µM, compound concentration 10 uM, replicate 1
[13] = 24 h, 10 µM, compound concentration 10 uM, replicate 2

SMILES: Cc1cn(-c2cc(NC(=O)c3ccc4c(c3)CN(c3cncnc3)C[C@@H]4C)cc(C(F)(F)F)c2)cn1
- Growth Rate (U2OS; [1]): 0
- Growth Rate (U2OS; [2]): 0
- Growth Rate (U2OS; [3]): 0
- Growth Rate (U2OS; 12 h, replicate number 2, timepoint 12 hours): 1
- Growth Rate (U2OS; [4]): 0
- Growth Rate (U2OS; [5]): 0
- Population Apoptotic (%) (Fibroblast; [6]): 81%
- Population Fragmented Nuclei (%) (Fibroblast; [6]): 31%
- Population Healthy Nuclei (%) (Fibroblast; [6]): 50%
- Population Hoechst High Intensity Objects (%) (Fibroblast; [6]): 15%
- Population Membrane Permeable-Phenotype (%) (Fibroblast; [6]): 7%
- Population Mitochondria Different-Phenotype (%) (Fibroblast; [6]): 4%
- Population Mitotic Cells (%) (Fibroblast; [6]): 18%
- Population Normal (%) (Fibroblast; [6]): 84%
- Population Pyknosed Nuclei (%) (Fibroblast; [6]): 17%
- Population Tubulin-Different-Phenotype (%) (Fibroblast; [6]): 9%
- Total Cell Count (Fibroblast; [6]): 147
- Population Apoptotic (%) (Fibroblast; [7]): 42%
- Population Fragmented Nuclei (%) (Fibroblast; [7]): 58%
- Population Healthy Nuclei (%) (Fibroblast; [7]): 31%
- Population Hoechst High Intensity Objects (%) (Fibroblast; [7]): 30%
- Population Membrane Permeable-Phenotype (%) (Fibroblast; [7]): 0%
- Population Mitochondria Different-Phenotype (%) (Fibroblast; [7]): 9%
- Population Mitotic Cells (%) (Fibroblast; [7]): 57%
- Population Normal (%) (Fibroblast; [7]): 70%
- Population Pyknosed Nuclei (%) (Fibroblast; [7]): 10%
- Population Tubulin-Different-Phenotype (%) (Fibroblast; [7]): 22%
- Total Cell Count (Fibroblast; [7]): 100
- Population Apoptotic (%) (Fibroblast; [8]): 71%
- Population Fragmented Nuclei (%) (Fibroblast; [8]): 33%
- Population Healthy Nuclei (%) (Fibroblast; [8]): 49%
- Population Hoechst High Intensity Objects (%) (Fibroblast; [8]): 13%
- Population Mitochondria Different-Phenotype (%) (Fibroblast; [8]): 5%
- Population Mitotic Cells (%) (Fibroblast; [8]): 28%
- Population Normal (%) (Fibroblast; [8]): 86%
- Population Pyknosed Nuclei (%) (Fibroblast; [8]): 17%
- Population Tubulin-Different-Phenotype (%) (Fibroblast; [8]): 23%
- Total Cell Count (Fibroblast; [8]): 141
- Population Apoptotic (%) (Fibroblast; [9]): 75%
- Population Fragmented Nuclei (%) (Fibroblast; [9]): 67%
- Population Healthy Nuclei (%) (Fibroblast; [9]): 18%
- Population Hoechst High Intensity Objects (%) (Fibroblast; [9]): 36%
- Population Membrane Permeable-Phenotype (%) (Fibroblast; [9]): 10%
- Population Mitochondria Different-Phenotype (%) (Fibroblast; [9]): 50%
- Population Mitotic Cells (%) (Fibroblast; [9]): 25%
- Population Normal (%) (Fibroblast; [9]): 63%
- Population Pyknosed Nuclei (%) (Fibroblast; [9]): 14%
- Population Tubulin-Different-Phenotype (%) (Fibroblast; [9]): 40%
- Total Cell Count (Fibroblast; [9]): 87
- Population Apoptotic (%) (Fibroblast; [10]): 92%
- Population Fragmented Nuclei (%) (Fibroblast; [10]): 35%
- Population Healthy Nuclei (%) (Fibroblast; [10]): 45%
- Population Hoechst High Intensity Objects (%) (Fibroblast; [10]): 19%
- Population Membrane Permeable-Phenotype (%) (Fibroblast; [10]): 11%
- Population Mitochondria Different-Phenotype (%) (Fibroblast; [10]): 1%
- Population Mitotic Cells (%) (Fibroblast; [10]): 7%
- Population Normal (%) (Fibroblast; [10]): 80%
- Population Pyknosed Nuclei (%) (Fibroblast; [10]): 19%
- Population Tubulin-Different-Phenotype (%) (Fibroblast; [10]): 7%
- Total Cell Count (Fibroblast; [10]): 172
- Population Apoptotic (%) (Fibroblast; [11]): 42%
- Population Fragmented Nuclei (%) (Fibroblast; [11]): 51%
- Population Healthy Nuclei (%) (Fibroblast; [11]): 37%
- Population Hoechst High Intensity Objects (%) (Fibroblast; [11]): 28%
- Population Membrane Permeable-Phenotype (%) (Fibroblast; [11]): 13%
- Population Mitochondria Different-Phenotype (%) (Fibroblast; [11]): 8%
- Population Mitotic Cells (%) (Fibroblast; [11]): 57%
- Population Normal (%) (Fibroblast; [11]): 71%
- Population Pyknosed Nuclei (%) (Fibroblast; [11]): 11%
- Population Tubulin-Different-Phenotype (%) (Fibroblast; [11]): 17%
- Total Cell Count (Fibroblast; [11]): 87
- Population Apoptotic (%) (Fibroblast; [12]): 66%
- Population Fragmented Nuclei (%) (Fibroblast; [12]): 36%
- Population Healthy Nuclei (%) (Fibroblast; [12]): 48%
- Population Hoechst High Intensity Objects (%) (Fibroblast; [12]): 16%
- Population Membrane Permeable-Phenotype (%) (Fibroblast; [12]): 3%
- Population Mitochondria Different-Phenotype (%) (Fibroblast; [12]): 10%
- Population Mitotic Cells (%) (Fibroblast; [12]): 33%
- Population Normal (%) (Fibroblast; [12]): 83%
- Population Pyknosed Nuclei (%) (Fibroblast; [12]): 15%
- Population Tubulin-Different-Phenotype (%) (Fibroblast; [12]): 26%
- Total Cell Count (Fibroblast; [12]): 161
- Population Apoptotic (%) (Fibroblast; [13]): 57%
- Population Fragmented Nuclei (%) (Fibroblast; [13]): 66%
- Population Healthy Nuclei (%) (Fibroblast; [13]): 20%
- Population Hoechst High Intensity Objects (%) (Fibroblast; [13]): 36%
- Population Membrane Permeable-Phenotype (%) (Fibroblast; [13]): 9%
- Population Mitochondria Different-Phenotype (%) (Fibroblast; [13]): 18%
- Population Mitotic Cells (%) (Fibroblast; [13]): 42%
- Population Normal (%) (Fibroblast; [13]): 63%
- Population Pyknosed Nuclei (%) (Fibroblast; [13]): 12%
- Population Tubulin-Different-Phenotype (%) (Fibroblast; [13]): 36%
- Total Cell Count (Fibroblast; [13]): 85
- Growth Rate (HEK-293T; [2]): 0
- Growth Rate (HEK-293T; [3]): 0
- Growth Rate (HEK-293T; [4]): 0
- Growth Rate (HEK-293T; [5]): 0

SMILES: COc1cc2c(Nc3ccc(NC(=O)c4ccccc4)cc3)ncnc2cc1OCCCN1CCOCC1
- Growth Rate (U2OS; [1]): 1
- Growth Rate (U2OS; [2]): 1
- Growth Rate (U2OS; [3]): 0
- Growth Rate (U2OS; [4]): 0
- Growth Rate (U2OS; 18 h, replicate number 2, timepoint 18 hours): 1
- Growth Rate (U2OS; [5]): 0
- Growth Rate (U2OS; 24 h, replicate number 2, timepoint 24 hours): 1
- Population Apoptotic (%) (Fibroblast; [6]): 55%
- Population Fragmented Nuclei (%) (Fibroblast; [6]): 25%
- Population Healthy Nuclei (%) (Fibroblast; [6]): 53%
- Population Hoechst High Intensity Objects (%) (Fibroblast; [6]): 35%
- Population Membrane Permeable-Phenotype (%) (Fibroblast; [6]): 9%
- Population Mitochondria Different-Phenotype (%) (Fibroblast; [6]): 10%
- Population Mitotic Cells (%) (Fibroblast; [6]): 44%
- Population Normal (%) (Fibroblast; [6]): 64%
- Population Pyknosed Nuclei (%) (Fibroblast; [6]): 20%
- Population Tubulin-Different-Phenotype (%) (Fibroblast; [6]): 41%
- Total Cell Count (Fibroblast; [6]): 470
- Population Apoptotic (%) (Fibroblast; [7]): 33%
- Population Fragmented Nuclei (%) (Fibroblast; [7]): 44%
- Population Healthy Nuclei (%) (Fibroblast; [7]): 46%
- Population Hoechst High Intensity Objects (%) (Fibroblast; [7]): 30%
- Population Membrane Permeable-Phenotype (%) (Fibroblast; [7]): 22%
- Population Mitochondria Different-Phenotype (%) (Fibroblast; [7]): 12%
- Population Mitotic Cells (%) (Fibroblast; [7]): 66%
- Population Normal (%) (Fibroblast; [7]): 69%
- Population Pyknosed Nuclei (%) (Fibroblast; [7]): 8%
- Population Tubulin-Different-Phenotype (%) (Fibroblast; [7]): 64%
- Total Cell Count (Fibroblast; [7]): 97
- Population Apoptotic (%) (Fibroblast; [8]): 82%
- Population Fragmented Nuclei (%) (Fibroblast; [8]): 39%
- Population Healthy Nuclei (%) (Fibroblast; [8]): 49%
- Population Hoechst High Intensity Objects (%) (Fibroblast; [8]): 19%
- Population Membrane Permeable-Phenotype (%) (Fibroblast; [8]): 9%
- Population Mitochondria Different-Phenotype (%) (Fibroblast; [8]): 5%
- Population Mitotic Cells (%) (Fibroblast; [8]): 17%
- Population Normal (%) (Fibroblast; [8]): 80%
- Population Pyknosed Nuclei (%) (Fibroblast; [8]): 11%
- Population Tubulin-Different-Phenotype (%) (Fibroblast; [8]): 4%
- Total Cell Count (Fibroblast; [8]): 250
- Population Apoptotic (%) (Fibroblast; [9]): 0%
- Population Fragmented Nuclei (%) (Fibroblast; [9]): 70%
- Population Healthy Nuclei (%) (Fibroblast; [9]): 27%
- Population Hoechst High Intensity Objects (%) (Fibroblast; [9]): 41%
- Population Membrane Permeable-Phenotype (%) (Fibroblast; [9]): 0%
- Population Mitochondria Different-Phenotype (%) (Fibroblast; [9]): 7%
- Population Mitotic Cells (%) (Fibroblast; [9]): 100%
- Population Normal (%) (Fibroblast; [9]): 58%
- Population Pyknosed Nuclei (%) (Fibroblast; [9]): 2%
- Population Tubulin-Different-Phenotype (%) (Fibroblast; [9]): 7%
- Total Cell Count (Fibroblast; [9]): 82
- Population Apoptotic (%) (Fibroblast; [10]): 61%
- Population Fragmented Nuclei (%) (Fibroblast; [10]): 26%
- Population Healthy Nuclei (%) (Fibroblast; [10]): 47%
- Population Hoechst High Intensity Objects (%) (Fibroblast; [10]): 46%
- Population Membrane Permeable-Phenotype (%) (Fibroblast; [10]): 14%
- Population Mitochondria Different-Phenotype (%) (Fibroblast; [10]): 17%
- Population Mitotic Cells (%) (Fibroblast; [10]): 38%
- Population Normal (%) (Fibroblast; [10]): 53%
- Population Pyknosed Nuclei (%) (Fibroblast; [10]): 26%
- Population Tubulin-Different-Phenotype (%) (Fibroblast; [10]): 59%
- Total Cell Count (Fibroblast; [10]): 391
- Population Apoptotic (%) (Fibroblast; [11]): 58%
- Population Fragmented Nuclei (%) (Fibroblast; [11]): 34%
- Population Healthy Nuclei (%) (Fibroblast; [11]): 42%
- Population Hoechst High Intensity Objects (%) (Fibroblast; [11]): 41%
- Population Membrane Permeable-Phenotype (%) (Fibroblast; [11]): 23%
- Population Mitochondria Different-Phenotype (%) (Fibroblast; [11]): 33%
- Population Mitotic Cells (%) (Fibroblast; [11]): 41%
- Population Normal (%) (Fibroblast; [11]): 58%
- Population Pyknosed Nuclei (%) (Fibroblast; [11]): 24%
- Population Tubulin-Different-Phenotype (%) (Fibroblast; [11]): 52%
- Total Cell Count (Fibroblast; [11]): 85
- Population Apoptotic (%) (Fibroblast; [12]): 76%
- Population Fragmented Nuclei (%) (Fibroblast; [12]): 31%
- Population Healthy Nuclei (%) (Fibroblast; [12]): 55%
- Population Hoechst High Intensity Objects (%) (Fibroblast; [12]): 22%
- Population Membrane Permeable-Phenotype (%) (Fibroblast; [12]): 6%
- Population Mitochondria Different-Phenotype (%) (Fibroblast; [12]): 3%
- Population Mitotic Cells (%) (Fibroblast; [12]): 24%
- Population Normal (%) (Fibroblast; [12]): 77%
- Population Pyknosed Nuclei (%) (Fibroblast; [12]): 13%
- Population Tubulin-Different-Phenotype (%) (Fibroblast; [12]): 5%
- Total Cell Count (Fibroblast; [12]): 248
- Population Apoptotic (%) (Fibroblast; [13]): 66%
- Population Fragmented Nuclei (%) (Fibroblast; [13]): 69%
- Population Healthy Nuclei (%) (Fibroblast; [13]): 25%
- Population Hoechst High Intensity Objects (%) (Fibroblast; [13]): 32%
- Population Membrane Permeable-Phenotype (%) (Fibroblast; [13]): 15%
- Population Mitochondria Different-Phenotype (%) (Fibroblast; [13]): 7%
- Population Mitotic Cells (%) (Fibroblast; [13]): 33%
- Population Normal (%) (Fibroblast; [13]): 67%
- Population Pyknosed Nuclei (%) (Fibroblast; [13]): 5%
- Population Tubulin-Different-Phenotype (%) (Fibroblast; [13]): 15%
- Total Cell Count (Fibroblast; [13]): 77
- Growth Rate (HEK-293T; [2]): 0
- Growth Rate (HEK-293T; [3]): 0
- Growth Rate (HEK-293T; [4]): 0
- Growth Rate (HEK-293T; [5]): 0

Reference: ChEMBL document CHEMBL4689842, “EUbOPEN Chemogenomics Library wave 1” (2021)
